For test [1], the system named is Stenotrophomonas maltophilia. In words: Antimicrobial activity against Stenotrophomonas maltophilia ATCC 13637 at 64 ug/ml by broth microdilution assay. The test is classed as functional, organism-based. The method, boiled down:
(§1)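 Broth microdilution susceptibility testing following NCCLS approved standards: M27-A (yeast method) and M7-A4. Each compound was tested at a single concentration of 64 μg/ml for growth inhibition of the listed strains: S. maltophilia ATCC 13637, M. luteus Presque Isle 456, S. aureus ATCC 29213, E. coli ATCC 25922, E. cloacae ATCC 13047, E. faecalis ATCC 29212, C. albicans ATCC 90028 and C. neoformans ATCC 90112.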

The next test deals with P388. In words: Antitumor activity against mouse P388 cells after 48 hrs by Sulforhodamine B. The test is classed as functional. Particulars: P388, 48 h, read-out: ED50 (the source's name).
Another test has as its system Micrococcus luteus. Kind of test: Antimicrobial activity against Micrococcus luteus Presque Isle 456 at 64 ug/ml by broth microdilution assay. The test is classed as functional, organism-based. A digest of the protocol: as §1
The test system of another test is Staphylococcus aureus. Kind of test: Antimicrobial activity against Staphylococcus aureus ATCC 29213 at 64 ug/ml by broth microdilution assay. The test is classed as functional, organism-based. A digest of the protocol:
as §1

In a further test the test system is Escherichia coli. In words: Antimicrobial activity against Escherichia coli ATCC 25922 at 64 ug/ml by broth microdilution assay. In kind it is functional, organism-based. A digest of the protocol:
as §1

A further test deals with Enterobacter cloacae. Kind of test: Antimicrobial activity against Enterobacter cloacae ATCC 13047 at 64 ug/ml by broth microdilution assay. The test is classed as functional, organism-based. A digest of the protocol: as §1
The test system of a further test is Enterococcus faecalis. Kind of test: Antimicrobial activity against Enterococcus faecalis ATCC 29212 at 64 ug/ml by broth microdilution assay. In kind it is functional, organism-based. A digest of the protocol: as §1
The next test concerns Candida albicans. Kind of test: Antimicrobial activity against Candida albicans ATCC 90028 at 64 ug/ml by broth microdilution assay. The test is classed as functional, organism-based. The method, boiled down:
as §1

A further test has as its system Cryptococcus neoformans. In words: Antimicrobial activity against Cryptococcus neoformans ATCC 90112 at 64 ug/ml by broth microdilution assay. In kind it is functional, organism-based. A digest of the protocol: as §1

Structures are written as SMILES. Values after ≈ are worked out from the molar mass of the structure shown. Active and inactive are the calls of the source. The rule behind the calls is not given here.

`C/C(C=O)=C1/CC[C@@]1(C)[C@@H]1C[C@](C)(CO)C[C@H]1O`: the result (in [1]; in the test on Micrococcus luteus; in the test on Staphylococcus aureus; in the test on Escherichia coli; in the test on Enterobacter cloacae; with Enterococcus faecalis) was inactive. Moreover, the result with Candida albicans and in the test with Cryptococcus neoformans was inactive. In addition, the EC50 in the test on P388 was determined as 5.3 mg/L (≈ 21 µM).
In the case of `CC1(C)C[C@H]2[C@H](O)C(CO)=C3[C@H](O)C[C@]3(C)[C@H]2C1`, the result (in test [1]; in the test with Micrococcus luteus; with Staphylococcus aureus; in the test on Escherichia coli; in the test on Enterobacter cloacae; in the test on Enterococcus faecalis) was inactive. Also, the outcome in the test with Candida albicans and with Cryptococcus neoformans was inactive.
In the case of `C=C1[C@H](O)[C@H]2C[C@](C)(CO)CC2=C(C)C12CC2`, the result (in test [1]; with Micrococcus luteus; with Staphylococcus aureus; in the test with Escherichia coli; in the test on Enterobacter cloacae; in the test on Enterococcus faecalis) was inactive. For the same compound, the outcome with Candida albicans and in the test with Cryptococcus neoformans was inactive.

These data come from ChEMBL document CHEMBL1177691, “Antineoplastic agents 582. Part 1: Isolation and structure of a cyclobutane-type sesquiterpene cancer cell growth inhibitor from Coprinus cinereus (Coprinaceae)” (2010).
